Results reported in PMC12671527 (Research in Pharmaceutical Sciences, 2025).
In brackets after ≈: the same amount, converted by molar mass.

Assays:
Type in all cases: cell-based
[1] = system: Acinetobacter baumannii ATCC 1799; assay: MIC and MBC, broth microdilution; conditions: ATCC1799, 18 h
Summary of the method: (§1)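 Broth microdilution per CLSI. Isolates were revived from glycerol stocks, grown overnight in Mueller-Hinton broth and diluted to 10^6 CFU/mL, then mixed with equal volumes of serially diluted test compound, six wells per concentration. Plates ran 18 h at 37 °C with growth read at OD 570 nm; MIC was the lowest inhibiting concentration. MBC: clear wells streaked on agar for 24 h, 99.9% kill. Triplicate experiments. SI = MDCK IC50/MIC.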

[2] = system: Klebsiella pneumoniae ATCC 2814; assay: MIC and MBC, broth microdilution; conditions: ATCC2814, 18 h
Summary of the method: as §1

[3] = system: Pseudomonas aeruginosa ATCC 3197; assay: MIC and MBC, broth microdilution; conditions: ATCC3197, 18 h
Summary of the method: as §1

[4] = system: Enterococcus faecium ATCC 2316; assay: MIC and MBC, broth microdilution; conditions: ATCC2316, 18 h
Summary of the method: as §1

[5] = system: Staphylococcus epidermidis ATCC 700565; assay: MIC and MBC, broth microdilution; conditions: ATCC700565, 18 h
Summary of the method: as §1

[6] = system: Acinetobacter baumannii ATCC 1799; assay: Synergistic studies, broth microdilution checkerboard; conditions: levofloxacin combined with UP5, checkerboard, first no-growth well, triplicate
Summary of the method: (§2)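 Checkerboard broth microdilution in Mueller-Hinton broth. Each well held graded concentrations of the peptide and levofloxacin in crossed combination, plus inoculum at 10^6 CFU/mL before mixing. Plates ran 18 h at 37 °C with growth read at OD 570 nm. Combination MICs were determined in triplicate. FIC = sum of combined/alone MIC ratios, with 100 µM used as the denominator when the solo MIC exceeded 100 µM.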

[7] = system: Klebsiella pneumoniae ATCC 2814; assay: as above; conditions: levofloxacin combined with UP5, checkerboard, first no-growth well, triplicate
Summary of the method: as §2

[8] = system: Pseudomonas aeruginosa ATCC 3197; assay: Synergistic studies, broth microdilution checkerboard; conditions: levofloxacin combined with UP5, checkerboard, first no-growth well, triplicate
[9] = system: Enterococcus faecium ATCC 2316; assay: Synergistic studies, broth microdilution checkerboard; conditions: levofloxacin combined with UP5, checkerboard, first no-growth well, triplicate
Summary of the method: as §2

[10] = system: Staphylococcus aureus ATCC BAA-44; assay: as above; conditions: levofloxacin combined with UP5, checkerboard, first no-growth well, triplicate
Summary of the method: as §2

[11] = system: Staphylococcus epidermidis ATCC 700565; assay: as above; conditions: levofloxacin combined with UP5, checkerboard, first no-growth well, triplicate
Summary of the method: as §2

## C[C@H]1COc2c(N3CCN(C)CC3)c(F)cc3c(=O)c(C(=O)O)cn1c23 [Levofloxacin, levofloxacin]
[1]
  MIC: > 100 µM
[2]
  MIC: > 100 µM
[3]
  MIC: 25 µM (≈ 9.03 µg/mL)
[4]
  MIC: 50 µM (≈ 18.1 µg/mL)
[5]
  MIC: 25 µM (≈ 9.03 µg/mL)
[6]
  MIC in combination, Levofloxacin: 12.5 µM
[7]
  MIC in combination, Levofloxacin: 25 µM
[8]
  MIC in combination, Levofloxacin: 12.5 µM
[9]
  MIC in combination, Levofloxacin: 12.5 µM
[10]
  MIC in combination, Levofloxacin: 12.5 µM
[11]
  MIC in combination, Levofloxacin: 6.25 µM
